Series [1] in a line: Partition coefficient (logP). Format: physicochemical. To be noted: octanol/water.
The test system of series [2] is Mus musculus. As to the kind of experiment: Tumor uptake in C3H mice bearing RIF tumors, determined by in vivo reflectance spectroscopy following 5.0 umol/kg administration. It is filed as functional. An outline of the steps: (§1)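 Photosensitizer given iv at 5.0 µmol/kg to C3H mice bearing RIF tumors, anesthetized with ketamine xylazine ip. Scattered-light spectrum from tissue was recorded before and after injection. The in vivo drug absorption was taken as the ratio of post- to pre-injection spectra. Tumor and skin were compared at 24 h postinjection.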

The test system of series [3] is Mus musculus. As to the kind of experiment: Skin uptake in C3H mice bearing RIF tumors, determined by in vivo reflectance spectroscopy following 5.0 umol/kg administration. It is filed as functional. An outline of the steps: as §1
A short description of series [4]: Tumor and skin uptake ratio of the compound. It is filed as functional. An outline of the steps:
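C3H mice bearing RIF tumors, anesthetized with ketamine xylazine ip; photosensitizer given iv at 5.0 µmol/kg. Uptake measured by in vivo reflectance spectroscopy: light scattered by tissue recorded before and after injection, and drug absorption taken as the postinjection/preinjection spectral ratio. Tumor versus skin uptake compared at 24 h postinjection.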

This note sets out measurements from ChEMBL document CHEMBL1134470, “Synthesis, photophysical properties, tumor uptake, and preliminary in vivo photosensitizing efficacy of a homologous series of 3-(1'-alkyloxy)ethyl-3-devinylpurpurin-18-N-alkylimides with variable lipophilicity” (J Med Chem, 2001).

Structures are written as SMILES.

Usually logP stands for the decadic logarithm of the partition coefficient of the neutral form, usually between octanol and water. Regarding `CCCCCCOC(C)C1=C(C)c2cc3nc(c4c5[nH]c(cc6[nH]c(cc1n2)c(C)c6CC)c(C)c5C(=O)N(CCC)C4=O)[C@@H](CCC(=O)OC)[C@@H]3C` (stereo not given in full), in series [1] (read-out: logP), the logP is 8.79. The Tumor uptake in the series on Mus musculus [2] was found to be 4.95 µM. Besides, the Skin uptake with Mus musculus [3] came out at 1.48 µM. Besides, in series [4], the Ratio was found to be 3.34.

Molecule `CCCCCCCCCCN1C(=O)c2c3nc(cc4nc(cc5[nH]c(cc6[nH]c2c(c6C)C1=O)c(CC)c5C)C(C(C)OCCCCCC)=C4C)[C@@H](C)[C@@H]3CCC(=O)OC` (stereo not given in full) displayed a Tumor uptake with Mus musculus [2] of 5.18 µM. This molecule also had a Skin uptake in the series on Mus musculus [3] of 1.8 µM. In series [4], the Ratio is 2.88.

`CCCCCCCOC(C)C1=C(C)c2cc3nc(c4c5[nH]c(cc6[nH]c(cc1n2)c(C)c6CC)c(C)c5C(=O)N(CCCCCC)C4=O)[C@@H](CCC(=O)OC)[C@@H]3C` (stereo not given in full) displayed a Tumor uptake in the series with Mus musculus [2] of 8.2 µM. This molecule gave a Skin uptake in the series with Mus musculus [3] of 2.6 µM. In addition, the Ratio in series [4] stood at 3.15.

In the case of `CCCCCCCCCCN1C(=O)c2c3nc(cc4nc(cc5[nH]c(cc6[nH]c2c(c6C)C1=O)c(CC)c5C)C(C(C)OCCC)=C4C)[C@@H](C)[C@@H]3CCC(=O)OC` (stereo not given in full), the logP in series [1] worked out at 10.83. For the same molecule, the Tumor uptake in the series on Mus musculus [2] was 11.5 µM. For the same molecule, the Skin uptake in the series with Mus musculus [3] is 6.09 µM. Besides, in series [4], the Ratio was determined as 1.89.

In the case of `CCCCCCCCCCCCOC(C)C1=C(C)c2cc3nc(c4c5[nH]c(cc6[nH]c(cc1n2)c(C)c6CC)c(C)c5C(=O)N(CCCCCC)C4=O)[C@@H](CCC(=O)OC)[C@@H]3C` (stereo not given in full), the Tumor uptake in the series on Mus musculus [2] is 9.4 µM. This molecule also showed a Skin uptake with Mus musculus [3] of 4.3 µM. For the same molecule, in series [4], the Ratio was found to be 2.19.

On to `CCCCCCCCCCCCOC(C)C1=C(C)c2cc3nc(c4c5[nH]c(cc6[nH]c(cc1n2)c(C)c6CC)c(C)c5C(=O)N(CCCCCCCCCCCC)C4=O)[C@@H](CCC(=O)OC)[C@@H]3C` (stereo not given in full), for which the Tumor uptake with Mus musculus [2] is 5.04 µM. The molecule also returned a Skin uptake in the series on Mus musculus [3] of 2.7 µM. Moreover, the Ratio in series [4] was 1.87.

With `CCCOC(C)C1=C(C)c2cc3nc(c4c5[nH]c(cc6[nH]c(cc1n2)c(C)c6CC)c(C)c5C(=O)N(CCC)C4=O)[C@@H](CCC(=O)OC)[C@@H]3C` (stereo not given in full), in series [1] (read-out: logP), the log partition coefficient (logP) worked out at 7.26. In addition, in the series on Mus musculus [2], the Tumor uptake amounted to 10.5 µM. The Skin uptake in the series with Mus musculus [3] stood at 4.8 µM. Besides, in series [4], the Ratio is 2.19.

Take `CCCCCCCCCCCCN1C(=O)c2c3nc(cc4nc(cc5[nH]c(cc6[nH]c2c(c6C)C1=O)c(CC)c5C)C(C(C)OCCCCCC)=C4C)[C@@H](C)[C@@H]3CCC(=O)OC` (stereo not given in full): the Tumor uptake with Mus musculus [2] is 4.77 µM. Moreover, the Skin uptake in the series with Mus musculus [3] is 2 µM. Also, in series [4], the Ratio was 2.39.

The molecule `CCCCCCCCCOC(C)C1=C(C)c2cc3nc(c4c5[nH]c(cc6[nH]c(cc1n2)c(C)c6CC)c(C)c5C(=O)N(CCCCCC)C4=O)[C@@H](CCC(=O)OC)[C@@H]3C` (stereo not given in full) had a logP in series [1] of 11.85. This molecule gave a Tumor uptake with Mus musculus [2] of 10.7 µM. Also, the Skin uptake in the series on Mus musculus [3] turned out to be 3.54 µM. Moreover, the Ratio in series [4] is 3.02.

With `CCCCCCCCCCCCOC(C)C1=C(C)c2cc3nc(c4c5[nH]c(cc6[nH]c(cc1n2)c(C)c6CC)c(C)c5C(=O)N(C)C4=O)[C@@H](CCC(=O)OC)[C@@H]3C` (stereo not given in full), in series [1], the logP is reported as 10.73. This molecule registered a Tumor uptake in the series with Mus musculus [2] of 6.21 µM. In the series with Mus musculus [3], this molecule returned a Skin uptake of 1.74 µM. The Ratio in series [4] was 3.57.

As to `CCCCCCN1C(=O)c2c3nc(cc4nc(cc5[nH]c(cc6[nH]c2c(c6C)C1=O)c(CC)c5C)C(C(C)OC)=C4C)[C@@H](C)[C@@H]3CCC(=O)OC` (stereo not given in full), the logP in series [1] (read-out: logP) was 7.82. Besides, the Tumor uptake in the series on Mus musculus [2] is 10.1 µM. Besides, the Skin uptake with Mus musculus [3] came to 4.5 µM. The Ratio in series [4] was determined as 2.24.

Take `CCCCCCCCCCOC(C)C1=C(C)c2cc3nc(c4c5[nH]c(cc6[nH]c(cc1n2)c(C)c6CC)c(C)c5C(=O)N(CCCCCCCCCC)C4=O)[C@@H](CCC(=O)OC)[C@@H]3C` (stereo not given in full): in the series with Mus musculus [2], the Tumor uptake amounted to 5.56 µM. Further, the Skin uptake in the series on Mus musculus [3] turned out to be 1.73 µM. Further, in series [4], the Ratio was determined as 3.21.

Turning to `CCc1c(C)c2cc3[nH]c(cc4nc(c5c6nc(cc1[nH]2)C(C)=C6C(=O)N(C)C5=O)[C@@H](CCC(=O)OC)[C@@H]4C)c(C)c3C(C)OC` (stereo not given in full), the logP in series [1] (read-out: logP) worked out at 5.32. The Tumor uptake in the series on Mus musculus [2] was determined as 0.3 µM. Besides, the Skin uptake with Mus musculus [3] was 0.1 µM. The Ratio in series [4] amounted to 2.87.

`CCCCCCOC(C)C1=C(C)c2cc3nc(c4c5[nH]c(cc6[nH]c(cc1n2)c(C)c6CC)c(C)c5C(=O)N(CCCCCC)C4=O)[C@@H](CCC(=O)OC)[C@@H]3C` (stereo not given in full) yielded a logP in series [1] of 10.32. In the series with Mus musculus [2], the Tumor uptake was determined as 7.3 µM. In the series on Mus musculus [3], this molecule had a Skin uptake of 2.3 µM. Moreover, in series [4], the Ratio is 3.17.

Consider `CCCCCCOC(C)C1=C(C)c2cc3nc(c4c5[nH]c(cc6[nH]c(cc1n2)c(C)c6CC)c(C)c5C(=O)N(C)C4=O)[C@@H](CCC(=O)OC)[C@@H]3C` (stereo not given in full), for which, in series [1] (read-out: logP), the logP was found to be 7.67. The molecule further had a Tumor uptake in the series on Mus musculus [2] of 6.42 µM. The Skin uptake in the series on Mus musculus [3] came out at 1.78 µM. Besides, the Ratio in series [4] turned out to be 3.61.

Regarding `CCCCCCN1C(=O)c2c3nc(cc4nc(cc5[nH]c(cc6[nH]c2c(c6C)C1=O)c(CC)c5C)C(C(C)OCCC)=C4C)[C@@H](C)[C@@H]3CCC(=O)OC` (stereo not given in full), in series [1] (read-out: logP), the logP was 8.79. In the series on Mus musculus [2], this molecule showed a Tumor uptake of 13.8 µM. The Skin uptake with Mus musculus [3] turned out to be 6.29 µM. For the same molecule, the Ratio in series [4] worked out at 2.19.

In turn, `CCCCCCCN1C(=O)c2c3nc(cc4nc(cc5[nH]c(cc6[nH]c2c(c6C)C1=O)c(CC)c5C)C(C(C)OCCCCCC)=C4C)[C@@H](C)[C@@H]3CCC(=O)OC` (stereo not given in full) registered a logP in series [1] of 10.83. The Tumor uptake in the series with Mus musculus [2] is 8.04 µM. In addition, the Skin uptake in the series with Mus musculus [3] came to 2.95 µM. For the same molecule, the Ratio in series [4] amounted to 2.73.

In turn, `CCCCCCCCCCCCN1C(=O)c2c3nc(cc4nc(cc5[nH]c(cc6[nH]c2c(c6C)C1=O)c(CC)c5C)C(C(C)OC)=C4C)[C@@H](C)[C@@H]3CCC(=O)OC` (stereo not given in full) displayed a logP in series [1] of 10.88. Moreover, the Tumor uptake with Mus musculus [2] worked out at 15.48 µM. This molecule also gave a Skin uptake in the series on Mus musculus [3] of 5.8 µM. The Ratio in series [4] worked out at 2.67.

`CCCCCCCCCCOC(C)C1=C(C)c2cc3nc(c4c5[nH]c(cc6[nH]c(cc1n2)c(C)c6CC)c(C)c5C(=O)N(CCC)C4=O)[C@@H](CCC(=O)OC)[C@@H]3C` (stereo not given in full): the lipophilicity (logP) in series [1] came to 10.68. Besides, in the series with Mus musculus [2], the Tumor uptake is 10.26 µM. The Skin uptake in the series with Mus musculus [3] was found to be 4.28 µM. Moreover, in series [4], the Ratio came out at 2.4.
